Columns and labels:
Type in all cases: physicochemical
[1] = Antioxidant activity assessed as DPPH radical scavenging activity measured as rate constant after 10 secs by UV-visible spectrophotometry; settings: 10 s
In short: (§1)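 DPPH radical decay, antioxidant at 1.67, 16.7 or 60.0 μM. After 10 s of mixing with DPPH, A517 was read at once and then every 15 s for 5 min. The second-order rate constant k and the plateau absorbance (t → ∞) came from curve-fitting absorbance vs time under global second-order kinetics.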

[2] = Antioxidant activity assessed as DPPH radical scavenging activity at 1.67 uM measured as absorbance (t -> infinity) after 10 secs by UV-visible spectrophotometry; settings: 10 s; in short: as §1
[3] = Antioxidant activity assessed as DPPH radical scavenging activity at 16.7 uM measured as absorbance (t -> infinity) after 10 secs by UV-visible spectrophotometry; settings: 10 s; in short: as §1
[4] = Antioxidant activity assessed as DPPH radical scavenging activity at 60 uM measured as absorbance (t -> infinity) after 10 secs by UV-visible spectrophotometry; settings: 10 s; in short: as §1
[5] = Antioxidant activity assessed as hydroxyl radical scavenging activity at 1.5 uM by ESR spin trapping assay
In short: (§2)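 Hydroxyl radicals came from Fenton reaction (H2O2, EDTA, FeSO4 to start) with DMPO spin trap. Samples in ACN (stocks 0.03–0.3 mM) gave final 1.5, 2.5, 5.0 or 15.0 μM; ACN alone served as control. ESR signal was taken as the ratio of the DMPO adduct second-singlet amplitude to the TEMPO (2 μM, daily reference) first-singlet amplitude.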

[6] = Antioxidant activity assessed as hydroxyl radical scavenging activity at 2.5 uM by ESR spin trapping assay; in short: as §2
[7] = Antioxidant activity assessed as hydroxyl radical scavenging activity at 5 uM by ESR spin trapping assay; in short: as §2
[8] = Antioxidant activity assessed as hydroxyl radical scavenging activity at 15 uM by ESR spin trapping assay; in short: as §2
[9] = Antioxidant activity assessed as superoxide anion radical scavenging activity at 40 uM measured as rate constant recorded every min for 7 mins by nitroblue tetrazolium assay (reference value: 0.188 +/- 0.001 /min)
In short: (§3)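 Superoxide came from hypoxanthine/xanthine oxidase (2 mM HPX, 0.56 U·mL−1 XOD stocks) with 0.34 mM NBT in 50 mM phosphate buffer pH 7.4. A560 was read every minute for 7 min. Pseudo-first-order rate constant k1 and final NBTH2 absorbance (t → ∞) came from curve-fitting absorbance vs time, with antioxidant at 40, 80 or 160 μM.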

[10] = Antioxidant activity assessed as superoxide anion radical scavenging activity at 80 uM measured as rate constant recorded every min for 7 mins by nitroblue tetrazolium assay (reference value: 0.188 +/- 0.001 /min); in short: as §3
[11] = Antioxidant activity assessed as superoxide anion radical scavenging activity at 160 uM measured as rate constant recorded every min for 7 mins by nitroblue tetrazolium assay (reference value: 0.188 +/- 0.001 /min); in short: as §3
[12] = Antioxidant activity assessed as superoxide anion radical scavenging activity at 40 uM measured as absorbance (t > infinity) recorded every min for 7 mins by nitroblue tetrazolium assay (reference value: 1.9 +/- 0.01); in short: as §3
[13] = Antioxidant activity assessed as superoxide anion radical scavenging activity at 80 uM measured as absorbance (t > infinity) recorded every min for 7 mins by nitroblue tetrazolium assay (reference value: 1.9 +/- 0.01); in short: as §3
[14] = Antioxidant activity assessed as superoxide anion radical scavenging activity at 160 uM measured as absorbance (t > infinity) recorded every min for 7 mins by nitroblue tetrazolium assay (reference value: 1.9 +/- 0.01); in short: as §3
[15] = Antioxidant activity assessed as superoxide anion radical scavenging activity measured as rate constant recorded every min for 7 mins by nitroblue tetrazolium assay; in short: as §3

Row | K [1] | Activity [2] | Activity [3] | Activity [4] | Activity [5] | Activity [6] | Activity [7] | Activity [8] | K [9] | K [10] | K [11] | Activity [12] | Activity [13] | Activity [14] | Activity [15] | SMILES
1 | 12000 M⁻¹ s⁻¹ | 1.232 | 0.913 | 0.53 | 23% | 26% | 33% | 40% | 0.2 min⁻¹ | 0.14 min⁻¹ | 0.19 min⁻¹ | 1.27 | 1.4 | 1.03 | – | COc1cc(/C=C/C(=O)O)ccc1O [FERULATE]
2 | 14000 M⁻¹ s⁻¹ | 1.008 | 0.896 | 0.57 | 19% | 31% | 36% | 43% | 0.15 min⁻¹ | 0.15 min⁻¹ | 0.14 min⁻¹ | 1.9 | 1.72 | 1.6 | – | COC(=O)/C=C/c1ccc(O)c(OC)c1
3 | 13000 M⁻¹ s⁻¹ | 0.992 | 0.851 | 0.58 | 19% | 29% | 36% | 42% | 0.14 min⁻¹ | 0.16 min⁻¹ | 0.13 min⁻¹ | 1.9 | 1.7 | 1.6 | – | CCOC(=O)/C=C/c1ccc(O)c(OC)c1 [ETHYL FERULATE]

Continued, molecule first:

Row | SMILES | K [1] | Activity [2] | Activity [3] | Activity [4] | Activity [5] | Activity [6] | Activity [7] | Activity [8] | K [9] | K [10] | K [11] | Activity [12] | Activity [13] | Activity [14] | Activity [15]
4 | Oc1cccc(O)c1O [PYROGALLOL] | 120000 M⁻¹ s⁻¹ | – | – | – | – | – | – | – | – | – | – | – | – | – | –
5 | COc1cc(/C=C/C(=O)O[C@H]2CC[C@@]3(C)C(=CC[C@H]4[C@@H]5CC[C@H]([C@H](C)CC[C@@H](C)C(C)C)[C@@]5(C)CC[C@@H]43)C2)ccc1O | 13000 M⁻¹ s⁻¹ | 1.273 | 1.045 | 0.7 | 21% | 25% | 29% | 39% | 0.17 min⁻¹ | 0.18 min⁻¹ | 0.13 min⁻¹ | 1.65 | 1.4 | 1.19 | Dose-dependent effect
6 | CC[C@H](/C=C/[C@@H](C)[C@H]1CC[C@H]2[C@@H]3CC=C4C[C@@H](OC(=O)/C=C/c5ccc(O)c(OC)c5)CC[C@]4(C)[C@H]3CC[C@]12C)C(C)C | 12000 M⁻¹ s⁻¹ | 1.144 | 1.01 | 0.72 | 23% | 26% | 30% | 44% | 0.18 min⁻¹ | 0.11 min⁻¹ | 0.11 min⁻¹ | 1.68 | 1.76 | 1.78 | Dose-dependent effect
7 | COc1cc(/C=C/C(=O)O[C@H]2CC[C@@]3(C)C(=CC[C@H]4[C@@H]5CC[C@H]([C@H](C)CCCC(C)C)[C@@]5(C)CC[C@@H]43)C2)ccc1O | 12000 M⁻¹ s⁻¹ | 1.245 | 0.979 | 0.74 | 24% | 24% | 30% | 40% | 0.17 min⁻¹ | 0.11 min⁻¹ | 0.11 min⁻¹ | 1.76 | 1.71 | 1.82 | Dose-dependent effect
8 | CC[C@H](CC[C@@H](C)[C@H]1CC[C@H]2[C@@H]3CC[C@H]4C[C@@H](OC(=O)/C=C/c5ccc(O)c(OC)c5)CC[C@]4(C)[C@H]3CC[C@]12C)C(C)C | 15000 M⁻¹ s⁻¹ | 1.156 | 0.991 | 0.64 | 22% | 25% | 28% | 40% | 0.14 min⁻¹ | 0.21 min⁻¹ | 0.14 min⁻¹ | 1.85 | 1.35 | 1.47 | –
9 | COc1cc(/C=C/C(=O)O[C@H]2CC[C@@]3(C)[C@@H](CC[C@@H]4[C@@H]3CC[C@]3(C)[C@@H]([C@H](C)CC[C@@H](C)C(C)C)CC[C@@H]43)C2)ccc1O | 18000 M⁻¹ s⁻¹ | 1.198 | 1.091 | 0.79 | 23% | 27% | 34% | 43% | 0.13 min⁻¹ | 0.19 min⁻¹ | 0.13 min⁻¹ | 1.89 | 1.47 | 1.57 | –
10 | CC[C@H](CC[C@@H](C)[C@H]1CC[C@H]2[C@@H]3CC=C4C[C@@H](OC(=O)/C=C/c5ccc(O)c(OC)c5)CC[C@]4(C)[C@H]3CC[C@]12C)C(C)C | 13000 M⁻¹ s⁻¹ | 1.298 | 0.944 | 0.64 | 20% | 24% | 31% | 43% | 0.19 min⁻¹ | 0.19 min⁻¹ | 0.13 min⁻¹ | 1.64 | 1.38 | 1.16 | Dose-dependent effect
